Reference: ChEMBL document CHEMBL1125337, “Synthesis and antibacterial activity of a series of basic amides of teicoplanin and deglucoteicoplanin with polyamines” (J Med Chem, 1992)
Values after ≈ are worked out from the molar mass of the structure shown.

Tests used:
Enterobacter cloacae [1] = assay: Minimum inhibitory concentration of compound was determined against Enterobacter cloacae L 1485; format: functional
Procedure, shortened: (§1)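 MIC (µg/mL) by microbroth dilution in Iso-Sensitest broth; final inoculum 10^4 cfu/mL; 24 h at 37 °C in air.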

Proteus vulgaris [2] = assay: Minimum inhibitory concentration against Proteus vulgaris ATCC 881; format: functional; procedure, shortened: as §1
Escherichia coli [3] = assay: Minimum inhibitory concentration of compound was determined against Escherichia coli L 1572; format: functional; procedure, shortened: as §1
Pseudomonas aeruginosa [4] = assay: Minimum inhibitory concentration of compound was determined against Pseudomonas aeruginosa L 1498; format: functional; procedure, shortened: as §1
Proteus vulgaris [5] = assay: Minimum inhibitory concentration of compound was determined against Proteus vulgaris L 1539; format: functional; procedure, shortened: as §1
Staphylococcus aureus = assay: Minimum inhibitory concentration against Staphylococcus aureus L 165; format: functional; procedure, shortened: as §1
Escherichia coli [6] = assay: Efficacy of compound administered intravenously against Escherichia coli L 47 Septicemia in mouse; format: functional; details: iv
Procedure, shortened: (§2)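 Mouse septicemia from intraperitoneal injection of about 10^4 cells of E. coli L 47, about 100 times the 50% lethal dose. Groups of five to eight mice each got a single dose immediately after infection, by the route stated in the line. ED50 in mg/kg was calculated from percent survivors at each dose on day 7 (Spearman-Kärber).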

Streptococcus pneumoniae = assay: Minimum inhibitory concentration against Streptococcus pneumoniae L 44; format: functional
Procedure, shortened: (§3)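 MIC (µg/mL) by microbroth dilution in Todd-Hewitt broth, final inoculum 10^4 cfu/mL, incubated 24 h at 37 °C in air.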

Serratia marcescens [7] = assay: Minimum inhibitory concentration of compound was determined against Serratia marcescens L 1488; format: functional; procedure, shortened: as §1
Bacteroides fragilis [8] = assay: Minimum inhibitory concentration of compound was determined against Bacteroides fragilis L 1236; format: functional
Procedure, shortened: (§4)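 Microbroth dilution MIC (µg/mL) in Wilkins-Chalgren broth, final inoculum 10^5 cfu/mL, incubated 48 h in an anaerobic chamber.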

Enterobacter cloacae [9] = assay: Minimum inhibitory concentration of compound was determined against Enterobacter cloacae L 1504; format: functional; procedure, shortened: as §1
Streptococcus pyogenes [10] = assay: Minimum inhibitory concentration of compound was determined against Streptococcus pyogenes L 49 in mouse; format: functional
Escherichia coli [11] = assay: Minimum inhibitory concentration against Escherichia coli L 47; format: functional; procedure, shortened: as §1
Klebsiella pneumoniae [12] = assay: Minimum inhibitory concentration of compound was determined against Klebsiella pneumoniae L 1499; format: functional; procedure, shortened: as §1
[13] = test system: Staphylococcus haemolyticus; assay: Minimum inhibitory concentration against Staphylococcus haemolyticus L 602; format: functional; procedure, shortened: as §1
Streptococcus pyogenes [14] = assay: Minimum inhibitory concentration against Streptococcus pyogenes L 49; format: functional; procedure, shortened: as §3
Klebsiella pneumoniae [15] = assay: Minimum inhibitory concentration of compound was determined against Klebsiella pneumoniae L 1481; format: functional; procedure, shortened: as §1
[16] = test system: Staphylococcus epidermidis; assay: Minimum inhibitory concentration against Staphylococcus epidermidis ATCC 12228; format: functional; procedure, shortened: as §1
Shigella sonnei = assay: Minimum inhibitory concentration of compound was determined against Shigella sonnei L 363; format: functional; procedure, shortened: as §1
Proteus mirabilis [17] = assay: Minimum inhibitory concentration of compound was determined against Proteus mirabilis L 1356; format: functional; procedure, shortened: as §1
Bacteroides fragilis [18] = assay: Minimum inhibitory concentration of compound was determined against Bacteroides fragilis L 1011; format: functional; procedure, shortened: as §4
Proteus mirabilis [19] = assay: Minimum inhibitory concentration of compound was determined against Proteus mirabilis L 1157; format: functional; procedure, shortened: as §1
Pseudomonas aeruginosa [20] = assay: Minimum inhibitory concentration of compound was determined against Pseudomonas aeruginosa L 1138; format: functional; procedure, shortened: as §1
Enterococcus faecalis = assay: Minimum inhibitory concentration against Enterococcus faecalis ATCC 7080; format: functional
Procedure, shortened: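 Microbroth dilution MIC (µg/mL), final inoculum 10^4 cfu/mL, incubated 24 h at 37 °C in air.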

Escherichia coli [21] = assay: Efficacy of compound administered subcutaneously against Escherichia coli L 47 Septicemia in mouse; format: functional; details: sc; procedure, shortened: as §2
Pseudomonas aeruginosa [22] = assay: Minimum inhibitory concentration against Pseudomonas aeruginosa ATCC 10145; format: functional; procedure, shortened: as §1
Escherichia coli [23] = assay: Minimum inhibitory concentration of compound was determined against Escherichia coli L 1513; format: functional; procedure, shortened: as §1
Pseudomonas aeruginosa [24] = assay: Minimum inhibitory concentration of compound was determined against Pseudomonas aeruginosa L 1348; format: functional; procedure, shortened: as §1
Pseudomonas aeruginosa [25] = assay: Minimum inhibitory concentration of compound was determined against Pseudomonas aeruginosa L 1533; format: functional; procedure, shortened: as §1
Streptococcus pyogenes [26] = assay: Efficacy of compound administered subcutaneously against Streptococcus pyogenes L 49 Septicemia in mouse; format: functional; details: sc
Procedure, shortened: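 Mice were infected intraperitoneally with about 10^5 Strep. pyogenes L 49 cells, about 100 times the 50% lethal dose. Groups of 5–8 mice were treated once right after challenge, by the route stated in the line. ED50 (mg/kg) was derived from percentage survival at each dose on day 7 (Spearman-Kärber).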

Bacteroides fragilis [27] = assay: Minimum inhibitory concentration of compound was determined against Bacteroides fragilis L 1010; format: functional; procedure, shortened: as §4
Mus musculus = species on record: Mus musculus; assay: Number of mouse survivors to that of treated with compound; 6 out of 8 survived; format: functional
Serratia marcescens [28] = assay: Minimum inhibitory concentration of compound was determined against Serratia marcescens L 1506; format: functional; procedure, shortened: as §1
Shigella dysenteriae = assay: Minimum inhibitory concentration of compound was determined against Shigella dysentariae L155; format: functional
Escherichia coli [29] = assay: Minimum inhibitory concentration of compound was determined against Escherichia coli L 1153; format: functional; procedure, shortened: as §1
[30] = Association constant to Ac2-L-Lys-D-Ala-D-Ala determined at pH 9; Value ranges from 5E4-7.5E4
Escherichia coli [31] = assay: Minimum inhibitory concentration of compound was determined against Escherichia coli L 1484; format: functional; procedure, shortened: as §1
Salmonella typhimurium = assay: Minimum inhibitory concentration of compound was determined against Salmonella Typhimurium L 35; format: functional, Salmonella enterica subsp. enterica serovar Typhimurium; details: Salmonella enterica; procedure, shortened: as §1
Escherichia coli [32] = assay: Minimum inhibitory concentration of compound was determined against Escherichia coli L 1536; format: functional; procedure, shortened: as §1
Escherichia coli [33] = assay: Minimum inhibitory concentration of compound was determined against Escherichia coli L 1347; format: functional; procedure, shortened: as §1
[34] = Association constant determined at pH 9; Value ranges from 5E4-7.5E4; format: ADME

SMILES	MIC (Enterobacter cloacae [1]) [µg/mL]	MIC (Proteus vulgaris [2]) [µg/mL]	MIC (Escherichia coli [3]) [µg/mL]	MIC (Pseudomonas aeruginosa [4]) [µg/mL]	MIC (Proteus vulgaris [5]) [µg/mL]	MIC (Staphylococcus aureus) [µg/mL]	MIC (Streptococcus pneumoniae) [µg/mL]	MIC (Serratia marcescens [7]) [µg/mL]	MIC (Bacteroides fragilis [8]) [µg/mL]	MIC (Enterobacter cloacae [9]) [µg/mL]	MIC (Streptococcus pyogenes [10]) [µg/mL]	MIC (Escherichia coli [11]) [µg/mL]	MIC (Klebsiella pneumoniae [12]) [µg/mL]	MIC [13] [µg/mL]	MIC (Streptococcus pyogenes [14]) [µg/mL]	MIC (Klebsiella pneumoniae [15]) [µg/mL]	MIC [16] [µg/mL]	MIC (Enterococcus faecalis) [µg/mL]	MIC (Pseudomonas aeruginosa [22]) [µg/mL]	ED50 (Streptococcus pyogenes [26]) [mg/kg]	also measured
NCCCNCCCNCCCNC(=O)[C@H]1NC(=O)[C@H]2NC(=O)[C@H](NC(=O)[C@@H]3NC(=O)[C@H]4NC(=O)[C@@H](Cc5ccc(c(Cl)c5)Oc5cc3cc(c5O)Oc3ccc(cc3Cl)[C@H]2O)NC(=O)[C@H](N)c2ccc(O)c(c2)Oc2cc(O)cc4c2)c2ccc(O)c(c2)-c2c(O)cc(O)cc21	4 (≈ 2.92 µM)	64 (≈ 46.7 µM)	2 (≈ 1.46 µM)	64 (≈ 46.7 µM)	32 (≈ 23.4 µM)	0.063 (≈ 0.046 µM)	0.125 (≈ 0.0913 µM)	8 (≈ 5.84 µM)	128 (≈ 93.5 µM)	8 (≈ 5.84 µM)	0.06 (≈ 0.0438 µM)	0.5 (≈ 0.365 µM)	8 (≈ 5.84 µM)	0.063 (≈ 0.046 µM)	0.063 (≈ 0.046 µM)	4 (≈ 2.92 µM)	0.016 (≈ 0.0117 µM)	0.25 (≈ 0.183 µM)	2 (≈ 1.46 µM)	0.72	ED50 (Escherichia coli [6]): < 40 mg/kg; MIC (Shigella sonnei): 2 µg/mL (≈ 1.46 µM); MIC (Proteus mirabilis [17]): 32 µg/mL (≈ 23.4 µM); MIC (Bacteroides fragilis [18]): 32 µg/mL (≈ 23.4 µM); MIC (Proteus mirabilis [19]): 128 µg/mL (≈ 93.5 µM); MIC (Pseudomonas aeruginosa [20]): 32 µg/mL (≈ 23.4 µM); ED50 (Escherichia coli [21]): > 200 mg/kg; MIC (Escherichia coli [23]): 2 µg/mL (≈ 1.46 µM); MIC (Pseudomonas aeruginosa [24]): 4 µg/mL (≈ 2.92 µM); MIC (Pseudomonas aeruginosa [25]): 64 µg/mL (≈ 46.7 µM); MIC (Bacteroides fragilis [27]): 16 µg/mL (≈ 11.7 µM); Survivors (Mus musculus): 6; MIC (Serratia marcescens [28]): 8 µg/mL (≈ 5.84 µM); MIC (Shigella dysenteriae): 1 µg/mL (≈ 0.73 µM); MIC (Escherichia coli [29]): 1 µg/mL (≈ 0.73 µM); Ka [30]: 75000 M⁻¹; MIC (Escherichia coli [31]): 2 µg/mL (≈ 1.46 µM); MIC (Salmonella typhimurium): 4 µg/mL (≈ 2.92 µM); MIC (Escherichia coli [32]): 2 µg/mL (≈ 1.46 µM); MIC (Escherichia coli [33]): 4 µg/mL (≈ 2.92 µM)
CNCCCN(C)C(=O)[C@H]1NC(=O)[C@H]2NC(=O)[C@H](NC(=O)[C@@H]3NC(=O)[C@H]4NC(=O)[C@@H](Cc5ccc(c(Cl)c5)Oc5cc3cc(c5O)Oc3ccc(cc3Cl)[C@H]2O)NC(=O)[C@H](N)c2ccc(O)c(c2)Oc2cc(O)cc4c2)c2ccc(O)c(c2)-c2c(O)cc(O)cc21	32 (≈ 24.9 µM)	32 (≈ 24.9 µM)	8 (≈ 6.23 µM)	128 (≈ 99.8 µM)	128 (≈ 99.8 µM)	0.063 (≈ 0.0491 µM)	0.125 (≈ 0.0974 µM)	16 (≈ 12.5 µM)	64 (≈ 49.9 µM)	32 (≈ 24.9 µM)	0.06 (≈ 0.0468 µM)	2 (≈ 1.56 µM)	32 (≈ 24.9 µM)	0.063 (≈ 0.0491 µM)	0.063 (≈ 0.0491 µM)	16 (≈ 12.5 µM)	0.063 (≈ 0.0491 µM)	0.125 (≈ 0.0974 µM)	16 (≈ 12.5 µM)	1.25	MIC (Shigella sonnei): 8 µg/mL (≈ 6.23 µM); MIC (Proteus mirabilis [17]): 32 µg/mL (≈ 24.9 µM); MIC (Bacteroides fragilis [18]): 32 µg/mL (≈ 24.9 µM); MIC (Proteus mirabilis [19]): 64 µg/mL (≈ 49.9 µM); MIC (Pseudomonas aeruginosa [20]): 64 µg/mL (≈ 49.9 µM); MIC (Escherichia coli [23]): 8 µg/mL (≈ 6.23 µM); MIC (Pseudomonas aeruginosa [24]): 16 µg/mL (≈ 12.5 µM); MIC (Pseudomonas aeruginosa [25]): 128 µg/mL (≈ 99.8 µM); MIC (Bacteroides fragilis [27]): 32 µg/mL (≈ 24.9 µM); MIC (Serratia marcescens [28]): 32 µg/mL (≈ 24.9 µM); MIC (Shigella dysenteriae): 4 µg/mL (≈ 3.12 µM); MIC (Escherichia coli [29]): 4 µg/mL (≈ 3.12 µM); MIC (Escherichia coli [31]): 16 µg/mL (≈ 12.5 µM); MIC (Salmonella typhimurium): 16 µg/mL (≈ 12.5 µM); MIC (Escherichia coli [32]): 8 µg/mL (≈ 6.23 µM); MIC (Escherichia coli [33]): 8 µg/mL (≈ 6.23 µM)
NCCCNCCCNC(=O)[C@H]1NC(=O)[C@H]2NC(=O)[C@H](NC(=O)[C@@H]3NC(=O)[C@H]4NC(=O)[C@@H](Cc5ccc(c(Cl)c5)Oc5cc3cc(c5O)Oc3ccc(cc3Cl)[C@H]2O)NC(=O)[C@H](N)c2ccc(O)c(c2)Oc2cc(O)cc4c2)c2ccc(O)c(c2)-c2c(O)cc(O)cc21		32 (≈ 24.4 µM)				0.063 (≈ 0.048 µM)	0.125 (≈ 0.0953 µM)				0.13 (≈ 0.0991 µM)	1 (≈ 0.762 µM)		0.125 (≈ 0.0953 µM)	0.063 (≈ 0.048 µM)		0.032 (≈ 0.0244 µM)	0.125 (≈ 0.0953 µM)	8 (≈ 6.1 µM)	1.65	Ka [34]: 50000 M⁻¹
